Assay results taken from paper PMC9774327 (ACS Omega, 2022).
Where a SMILES comes first, the peptide text is derived from it. Bridges are numbered along the chain shown (N, C = ends). Where no end group is shown, it is not given here. [ ]: non-standard residue; d: D form. S5 = C=CCCC[C@](C)(N)C(=O)O

Assays:
HL-60 cells = assay: NBT reduction assay of VDR-mediated cell differentiation; type: cell-based; settings: 1 μM peptide with 30 nM VD3, 48 h, NBT-positive cells counted
How it was run: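 HL-60 cells in RPMI-1640 with 10% heat-inactivated FBS were treated 48 h with VD₃ (30 nM) with or without peptide. Cells were then stained with 1 mg/mL NBT plus 320 nM PMA for 30 min at 37 °C. NBT-positive cells were counted microscopically among more than 200 cells and expressed as a percentage. Data are means ± SD of three independent experiments.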

[1] = target: T1, VDR-mediated transcription in MCF-7 cells expressing the VDR (Homo sapiens, UniProt P11473); assay: Dual-luciferase reporter gene assay of VDR-mediated transcription; type: cell-based; settings: 3 μM peptide, 30 nM calcitriol defined as 100%, 16 h incubation
T1 sequence (P11473 1-427): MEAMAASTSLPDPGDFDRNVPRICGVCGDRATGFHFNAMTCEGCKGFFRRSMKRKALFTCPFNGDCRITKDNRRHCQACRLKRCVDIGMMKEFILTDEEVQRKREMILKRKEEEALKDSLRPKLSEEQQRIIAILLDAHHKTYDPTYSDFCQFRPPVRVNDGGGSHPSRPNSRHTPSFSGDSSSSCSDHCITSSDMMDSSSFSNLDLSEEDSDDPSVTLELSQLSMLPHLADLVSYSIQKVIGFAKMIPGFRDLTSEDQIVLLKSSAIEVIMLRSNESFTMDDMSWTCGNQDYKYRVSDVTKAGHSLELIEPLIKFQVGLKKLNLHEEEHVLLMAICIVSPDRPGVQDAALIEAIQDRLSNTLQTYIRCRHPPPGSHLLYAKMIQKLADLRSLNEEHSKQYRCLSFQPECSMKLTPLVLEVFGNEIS
How it was run: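 MCF-7 cells (RPMI-1640, 10% heat-inactivated FBS, 1% penicillin/streptomycin) seeded at 4×10^4 cells/well and cultured 24 h. Cells were co-transfected by lipofection with a VDRE-firefly luciferase reporter and SV40-Renilla luciferase control. After 8 h, test compound was added with 1α,25(OH)₂D₃ (30 nM) for 16 h. Dual-luciferase activity was read in lysates, with 30 nM calcitriol activation set as 100%.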

MCF-7 cells = assay: Confocal microscope observation of intracellular localization; type: cell-based; settings: peptide 1 μM with LysoTracker 70 nM for 2 h, Figure S8
How it was run: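 MCF-7 cells grown in RPMI-1640 with 10% heat-inactivated FBS and 1% penicillin/streptomycin, then plated on glass-bottom dishes. They were co-incubated 2 h with peptide and LysoTracker, then stained with Hoechst33342 for 5 min and washed with PBS before confocal imaging.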

[2] = target: ligand binding domain of rat VDR with a deleted loop region (Ser165–Pro211) (rat) (UniProt P13053); assay: fluorescence polarisation
Sequence of ligand binding domain of rat VDR with a deleted loop region (Ser165–Pro211) (rat) (P13053 212-423, stated change not applied): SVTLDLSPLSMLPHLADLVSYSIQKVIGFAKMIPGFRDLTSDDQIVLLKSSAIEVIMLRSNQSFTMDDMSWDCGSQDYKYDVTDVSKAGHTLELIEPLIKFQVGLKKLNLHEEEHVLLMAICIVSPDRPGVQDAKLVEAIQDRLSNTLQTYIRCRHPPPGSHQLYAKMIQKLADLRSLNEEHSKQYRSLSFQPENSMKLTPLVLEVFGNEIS

Molecule	inhibition of HL-60 cell differentiation at 1 μM (HL-60 cells)	% Inhibition at 3 μM of VDR-mediated transcriptional activity [1] [%]	intracellular localization (confocal microscopy) (MCF-7 cells)	relative value of IC50 (to SRC2-3) [2]
KENALLRYLLDKDGGGRRRRRRRRR-NH2 [Peptide 21]	did not inhibit cell differentiation			
CC(C)C[C@H](NC(=O)[C@H](CC(C)C)NC(=O)[C@]1(C)CCCC=CCCC[C@](C)(NC(=O)[C@H](CC(N)=O)NC(=O)[C@H](CCC(=O)O)NC(=O)[C@@H](N)CCCCN)C(=O)N[C@@H](CC(C)C)C(=O)N[C@@H](CC(C)C)C(=O)N[C@@H](CCCNC(=N)N)C(=O)N1)C(=O)N[C@@H](CC(=O)O)C(=O)N[C@@H](CCCCN)C(=O)N[C@@H](CC(=O)O)C(=O)NCC(=O)NCC(=O)NCC(=O)N[C@@H](CCCNC(=N)N)C(=O)N[C@@H](CCCNC(=N)N)C(=O)N[C@@H](CCCNC(=N)N)C(=O)N[C@@H](CCCNC(=N)N)C(=O)N[C@@H](CCCNC(=N)N)C(=O)N[C@@H](CCCNC(=N)N)C(=O)N[C@@H](CCCNC(=N)N)C(=O)N[C@@H](CCCNC(=N)N)C(=O)N[C@@H](CCCNC(=N)N)C(N)=O [Peptide 23] (H-KEN[S5]LLR[S5]LLDKDGGGRRRRRRRRR-NH2; staple 4-8)		44.3	localized in the endosome	
CC(C)C[C@H](NC(=O)[C@H](C)NC(=O)[C@H](CC(N)=O)NC(=O)[C@H](CCC(=O)O)NC(=O)[C@@H](N)CCCCN)C(=O)N[C@@H](CC(C)C)C(=O)N[C@@H](CCCNC(=N)N)C(=O)N[C@@]1(C)CCCC=CCCC[C@@](C)(C(=O)N[C@@H](CC(=O)O)C(=O)NCC(=O)NCC(=O)NCC(=O)N[C@@H](CCCNC(=N)N)C(=O)N[C@@H](CCCNC(=N)N)C(=O)N[C@@H](CCCNC(=N)N)C(=O)N[C@@H](CCCNC(=N)N)C(=O)N[C@@H](CCCNC(=N)N)C(=O)N[C@@H](CCCNC(=N)N)C(=O)N[C@@H](CCCNC(=N)N)C(=O)N[C@@H](CCCNC(=N)N)C(=O)N[C@@H](CCCNC(=N)N)C(N)=O)NC(=O)[C@H](CC(=O)O)NC(=O)[C@H](CC(C)C)NC(=O)[C@H](CC(C)C)NC1=O [Peptide 24]	did not inhibit cell differentiation		broadly localized over the entire cell	
SRC2-3 peptide				1
